Format in all cases: functional
The species entered for assay [1] is Rattus norvegicus. The assay is described as follows: Compound was tested for the K+ excretion for treated over control animals. The essentials: (§1)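 Male Sprague-Dawley rats (300-325 g) under halothane/lidocaine had femoral artery, femoral vein and bladder cannulated. After at least 1 h of recovery in restraint, they received Ringer's (1.2 mL/h), with 10-min urine collections over a 30-min control period. Infusion of 0.5 μg/kg per min for 30 min and a 30-min Ringer's recovery followed. Na+, K+ and Cl- were measured with an electrolyte analyzer, reported as treated minus control μmol/sample. Volume ratio is treated/control over three consecutive 10-min samples, six animals.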

The species named for assay [2] is Rattus norvegicus. Description: Compound was tested for the Na+ excretion for treated over control animals. The essentials: as §1
The species named for assay [3] is Rattus norvegicus. The assay is described as follows: Compound was tested for antihypertensive activity in 5/6 nephrectomized rats. In short, it runs like this:
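Rats were anesthetized with halothane after skin infiltration with 2% lidocaine, and the femoral artery and vein were cannulated. After recovery, arterial pressure was recorded. A saline control period was followed by i.v. infusion in 30-min steps at 0.1, 0.2, 0.5 and 1.0 μg/kg per min (70 μL/kg per min). Hydralazine (100 μg/kg per min) was given for standardization. ED50 is in nmol/kg per min, from six animals.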

The subject of assay [4] is Rattus norvegicus. The assay is described as follows: Compound was tested for diuretic activity and the ratio of urine volume for treated over control animals was reported after infused at a dose of 0.5 ug/kg. The essentials:
as §1

Assay [5] is filed under the species Rattus norvegicus. The assay is described as follows: Compound was tested for the Cl- excretion for treated over control animals. The essentials:
as §1

The species entered for assay [6] is Rattus norvegicus. Description: Compound was tested for the Cl- excretion for treated over control animals. In short, it runs like this: as §1

This note sets out measurements from ChEMBL document CHEMBL1124824, “Synthesis and biological activity of atrial natriuretic factor analogues: effect of modifications to the disulfide bridge” (J Med Chem, 1990).

Each structure is given as a SMILES string. Positions of bridges follow the written chain, without caps; N, C: chain ends. Non-standard residues stand in square brackets, D forms with d. Residues, ends and D or L forms follow the SMILES beside them. Asu = N[C@@H](CCCCCC(=O)O)C(=O)O

On to `CC[C@H](C)[C@@H]1NC(=O)[C@H](CCCN=C(N)N)NC(=O)[C@H](CC(=O)O)NC(=O)[C@H]([C@@H](C)CC)NC(=O)[C@H](CCCN=C(N)N)NC(=O)CNC(=O)CNC(=O)[C@H](Cc2ccccc2)NC(=O)CCC=CC[C@@H](C(=O)N[C@@H](CC(N)=O)C(=O)N[C@@H](CO)C(=O)N[C@@H](Cc2ccccc2)C(=O)N[C@@H](CCCN=C(N)N)C(=O)N[C@@H](Cc2ccc(O)cc2)C(=O)O)NC(=O)CNC(=O)[C@H](CC(C)C)NC(=O)CNC(=O)[C@H](CO)NC(=O)[C@H](CCC(N)=O)NC(=O)[C@H](C)NC(=O)CNC1=O`, for which the figures for the Electrolyte excretion in the assay filed under Rattus norvegicus [1], in the assay filed under Rattus norvegicus [2] and in the assay filed under Rattus norvegicus [5] were 3.2 uM sample-1, 0.4 uM sample-1 and 7.3 umol/sample, respectively. The ED50 in the assay listed under Rattus norvegicus [3] stood at 1.2 nM/min/kg. Moreover, the Ratio with Rattus norvegicus [4] amounted to 2.5.

As for `CC[C@H](C)[C@@H]1NC(=O)[C@H](CCCN=C(N)N)NC(=O)[C@H](CC(=O)O)NC(=O)[C@H]([C@@H](C)CC)NC(=O)[C@H](CCCN=C(N)N)NC(=O)CNC(=O)CNC(=O)[C@H](Cc2ccccc2)NC(=O)CCCCC[C@@H](C(=O)N[C@@H](CC(N)=O)C(=O)N[C@@H](CO)C(=O)N[C@@H](Cc2ccccc2)C(=O)N[C@@H](CCCN=C(N)N)C(=O)N[C@@H](Cc2ccc(O)cc2)C(=O)O)NC(=O)CNC(=O)[C@H](CC(C)C)NC(=O)CNC(=O)[C@H](CO)NC(=O)[C@H](CCC(N)=O)NC(=O)[C@H](C)NC(=O)CNC1=O` (FGGRIDRIGAQSGLG[Asu]NSFRY-OH; lactam N-16), the Electrolyte excretion was determined as 0 uM sample-1 in the assay listed under Rattus norvegicus [1], 10 uM sample-1 in the assay filed under Rattus norvegicus [6] and 4.8 uM sample-1 in the assay listed under Rattus norvegicus [2]. Moreover, the ED50 in the assay listed under Rattus norvegicus [3] came to 5.7 nM/min/kg. Also, the Ratio in the assay with Rattus norvegicus [4] was determined as 2.1.
